ChEMBL document CHEMBL1649178, “Penetration of moxifloxacin into bone evaluated by Monte Carlo simulation” (Antimicrob Agents Chemother, 2009)
In brackets after ≈: the same amount, converted by molar mass.

Assays:
[1] = fAUC/MIC in osteomyelitis patient cortical bone at 400 mg, po administered for every 24 hrs at PKPD breakpoint at 0.25 mg/liter; format: functional
How it was run: (§1)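 PKPD targets were derived by reverse engineering from success rates in clinical osteomyelitis studies, the expected AUCs at the doses used there, and published MIC distributions. Bone targets (total drug) use a ciprofloxacin bone/serum AUC ratio of 0.63. Concentration profiles were simulated for 10,000 patients given 400 mg orally q24h at steady state, without residual error, with serum protein binding assumed at 50%.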

[2] = fAUC/MIC in osteomyelitis patient cancellous bone at 400 mg, po administered for every 24 hrs at PKPD breakpoint at 0.25 mg/liter; format: functional; how it was run: as §1
[3] = fAUC/MIC in osteomyelitis patient serum at 400 mg, po administered for every 24 hrs at PKPD breakpoint at 1 mg/liter; format: functional; how it was run: as §1
[4] = fAUC/MIC in osteomyelitis patient cortical bone at 400 mg, po administered for every 24 hrs at PKPD breakpoint at 1 mg/liter; format: functional; how it was run: as §1
[5] = fAUC/MIC in osteomyelitis patient cancellous bone at 400 mg, po administered for every 24 hrs at PKPD breakpoint at 1 mg/liter; format: functional; how it was run: as §1
Staphylococcus aureus = assay: Antimicrobial activity against Staphylococcus aureus
[6] = fAUC/MIC in osteomyelitis patient serum at 400 mg, po administered for every 24 hrs at PKPD breakpoint at 0.375 mg/liter; format: functional; how it was run: as §1
[7] = fAUC/MIC in osteomyelitis patient cortical bone at 400 mg, po administered for every 24 hrs at PKPD breakpoint at 0.5 mg/liter; format: functional; how it was run: as §1
[8] = fAUC/MIC in osteomyelitis patient cancellous bone at 400 mg, po administered for every 24 hrs at PKPD breakpoint at 0.375 mg/liter; format: functional; how it was run: as §1
[9] = fAUC/MIC in osteomyelitis patient serum at 400 mg, po administered for every 24 hrs at PKPD breakpoint at 0.19 mg/liter; format: functional; how it was run: as §1
[10] = Drug level in osteomyelitis patient cortical bone at 400 mg, po administered for every 24 hrs; format: ADME, organism-based, Bone element; conditions: human, in vivo
[11] = Drug level in osteomyelitis patient cancellous bone at 400 mg, po administered for every 24 hrs; format: ADME, organism-based; conditions: human, in vivo

COc1c(N2C[C@@H]3CCCN[C@@H]3C2)c(F)cc2c(=O)c(C(=O)O)cn(C3CC3)c12 [MOXIFLOXACIN]
fAUC/MIC [1]: 55 | fAUC/MIC [2]: 55 | fAUC/MIC [3]: 15 | fAUC/MIC [4]: 13 | fAUC/MIC [5]: 13 | MIC90 (Staphylococcus aureus): 0.125 µg/mL (≈ 0.311 µM) | fAUC/MIC [6]: 40 | fAUC/MIC [7]: 33 | fAUC/MIC [8]: 33 | fAUC/MIC [9]: 66 | Drug uptake [10]: 80% | Drug uptake [11]: 78%
